TbMetRS inhib: T. brucei MetRS inhibitors, primary screen, biochemical, luminescence; methionyl-tRNA synthetase (Trypanosoma brucei brucei); 360,000 tested, 0.4% active; purified T. brucei MetRS, ATP depletion, Kinase-Glo luminescence; inhibition, % at 11.9 µM;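 active means inhibition above a per-plate cutoff of the control wells' mean inhibition plus 3 SD, cut at about 5.5% in these data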;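 further: 0% = DMSO wells median and 100% = median of wells with control inhibitor compound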
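Measured by: Kinase-Glo luciferase luminescence reporting remaining unconsumed ATP. Material: purified T. brucei MetRS enzyme. Doses: 11.9 µM compound single dose, 0.9% DMSO. Medium: HEPES buffer containing pyrophosphatase, BSA, spermine, DTT. Times: 15 min preincubation, 2 h reaction, all 25 °C. Reagent: methionine, ATP and bulk E. coli tRNA.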
Bfl-1 A1 inh: caspase 3/7 activation in MEF A1-2A-BIM cells, primary screen, A1 inhibitor project, cell-based, luminescence, HTS; 330,000 tested, 0.066% active; Caspase-Glo 3/7 luminescence, 3 h; percent of clofoctol response, vehicle zero; caspase activation, % (no concentration beside the values); AID 2462, 2010;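 active means over half of replicate activation scores above 10%, or exactly half above 10 with the replicate mean above 10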
NALP3 yeast inh: NALP3 inflammasome inhibitors in reconstituted yeast, primary screen, luminescence, uHTS; Yeast reconstituted NLRP3/ASC/caspase-1, beta-gal luminescence, 24 h; inhibition, % at 10 µM; 330,000 tested, 0.39% active;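 active means inhibition of 50% or more; inactive means inhibition below 50%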;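 further: plate controls were induced DMSO wells for no effect and uninduced yeast grown without galactose for full effect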
MC4R antagonist: MC4R antagonists of cAMP signaling, primary screen, cell-based, TR-FRET, antagonist arm of biased-ligand search | MC4R-expressing cells, MTII-stimulated cAMP, LANCE TR-FRET | inhibition, % at 6.5 µM | 360,000 tested, 0.48% active | AID 540295, 2011;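 active means inhibition above its plate's cutoff, the mean of tested wells on that plate plus 3 SD, cut at about 29% in these data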;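 further: 0% = Melanotan II alone and 100% = Melanotan II plus saturating MCL0020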
Target sequence (P32245 whole entry, looked up): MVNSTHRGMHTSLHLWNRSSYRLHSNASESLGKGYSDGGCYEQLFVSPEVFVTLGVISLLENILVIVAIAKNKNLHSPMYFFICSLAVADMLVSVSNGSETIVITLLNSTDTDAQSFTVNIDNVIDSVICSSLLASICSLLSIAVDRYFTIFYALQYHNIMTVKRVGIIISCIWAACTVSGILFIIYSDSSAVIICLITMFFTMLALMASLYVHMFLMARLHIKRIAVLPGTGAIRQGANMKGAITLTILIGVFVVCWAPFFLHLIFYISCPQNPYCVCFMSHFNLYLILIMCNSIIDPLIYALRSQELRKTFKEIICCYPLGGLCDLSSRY
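System: U2OS cells stably expressing human melanocortin 4 receptor (MC4R). Reagent: Melanotan II challenge after compound preincubation. Doses: 6.5 µM. Times: 30-min compound, 1-h challenge, 1-h detection, room temperature. Measured by: TR-FRET with Eu-cAMP and labeled anti-cAMP, 671 nm. Replicates: singlicate.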
NALP1 inh: NALP1 inflammasome inhibitors in reconstituted yeast, colorimetric, S. cerevisiae, triplicate retest; 280,000 tested, 0.61% active; S. cerevisiae NALP1/ASC/caspase-1 growth, X-gal OD620, 72 h; inhibition, % at 10 µM; in the data active means inhibition mostly above about 24%, no sharp cut-off; inactive means mostly below about 32%
MC4R ag barr: MC4R agonists recruiting beta-arrestin, primary screen, cell-based, luminescence, agonist arm of biased-ligand search; Melanocortin receptor 4 (Homo sapiens), P32245; U2OS MC4R beta-arrestin complementation; percent of melanotan II response, DMSO zero; activation, % at 8.9 µM; 360,000 tested, 0.98% active; AID 540308, 2011;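 active means activation above a per-plate cutoff, the mean activation of sample wells on that plate plus 3 SD, cut at about 8% in these data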
Starred values were filed as active, the others as inactive; x = no result given. In the library only some 2.5% were active in any assay of this set; here they are far more common.

SMILES	TbMetRS inhib	Bfl-1 A1 inh	NALP3 yeast inh	MC4R antagonist	NALP1 inh	MC4R ag barr
CNC(=O)c1nnsc1S(=O)c1ccc(Cl)cc1 (centres undefined)	0	x	41	-27	93*	-5
COCCCN1C(=O)C(=O)/C(=C(/O)c2ccc(OC)cc2)C1c1ccc(O)c(OC)c1 (centres undefined)	0	0	4	-3	5	1
COc1ccc(N2CCN(CCC(O)c3ccc4ccccc4c3)CC2)cc1 (centres undefined)	-2	2	28	1	40*	3
O=c1[nH]cnc(O)c1C(c1ccc(Br)cc1)c1c(O)nc[nH]c1=O	0	-1	5	-9	10	-2
CCN(CC)C(=O)[C@H]1C[C@H](CC(=O)NCc2ccc(OC)c(OC)c2)C(=O)N2CCc3c([nH]c4cc(-c5ccco5)ccc34)[C@]12C	0	x	x	15	x	1
CCc1oc2ccccc2c1C(=O)CCN1CCCCC1	-1	0	34	28	50*	-2
CN1CCN(C(=O)C[C@H]2CC[C@H]3[C@@H](COC[C@@H](O)CN3Cc3cccc(F)c3)O2)CC1	0	x	x	x	x	x
CN(C(=O)COC(=O)c1cc([N+](=O)[O-])ccc1Sc1ccccc1)C1CCS(=O)(=O)C1 (centres undefined)	-1	0	21	-1	28*	-1
O=C1C2CCCN2C(=S)N1c1cc(Cl)ccc1Cl (centres undefined)	0	x	12	4	x	-1
O=C1Nc2ccccc2C1(c1ccccc1)c1ccccc1	-1	0	-57	-1	8	37*
CCOC(=O)c1sc(-c2ccc(C(F)(F)F)cc2)nc1O	0	0	1	-4	32*	0
CCCCc1cc(=O)oc2cc(C)cc(OCC(=O)Nc3cccnc3)c12	0	0	17	1	22	8.7*
CCN(C[C@H]1N[C@@](C)(C(=O)OC)[C@H]2C(=O)N(Cc3ccccc3)C(=O)[C@@H]12)S(=O)(=O)c1ccccc1	-1	-1	10	-1	x	1
COC(=O)c1ccc(N=Cc2c(C(F)(F)F)[nH][nH]c2=O)cc1	0	1	5	-6	27*	-1
COc1ccccc1-c1ncn(Cc2cccc(-c3ccccc3)c2)c1CC(C)C	-1	x	x	x	x	x
CN(c1ccc(OC(=O)c2ccc(-n3cncn3)c([N+](=O)[O-])c2)cc1)S(=O)(=O)c1ccccc1	5	1	-1	28	x	5
COc1ccc([N+](=O)[O-])cc1C1NN=C(c2ccccc2O)S1 (centres undefined)	-1	-1	8	3	17	10*
Cc1cc(C)c(C(=O)N(CCN(C)C)CC2CCCN(Cc3ccccc3F)C2)o1 (centres undefined)	-1	-1	6	4	11	3
COc1ccc(S(=O)(=O)N2CCOCC2)cc1NC(=O)C1CC1	0	1	13	6	x	-1
COc1ccc(CCN(C(=S)Nc2ccccc2)C2CC(=O)N(c3ccccc3)C2=O)cc1 (centres undefined)	16*	-1	24	22	9	7
CCOc1ccc(CCNC(=O)COC(=O)c2oc3ccccc3c2COC)cc1OCC	0	0	16	0	x	0
O=[N+]([O-])c1ccc(-c2ccn[nH]2)o1	0	0	25	5	67*	0
CCOC(=O)C1=CCN(S(=O)(=O)c2ccccc2C)C1c1ccccc1 (centres undefined)	-2	x	x	x	x	x
O=C(C[C@H]1C/C=C\CC[C@@H](Cc2ccc(F)cc2)C(=O)O[C@@H](c2ccccc2)CNC1=O)N[C@@H](CO)Cc1ccccc1	0	0	-3	6	x	-1
CC(CCc1ccc(O)cc1)N(C)CCc1ccccc1 (centres undefined)	0	2	25	16	26*	1
SMILES	TbMetRS inhib	Bfl-1 A1 inh	NALP3 yeast inh	MC4R antagonist	NALP1 inh	MC4R ag barr
CN(c1ccccc1)S(=O)(=O)c1cccc(C(=O)OCC(=O)NCc2ccco2)c1	0	1	-14	7	24*	-1
O=S(=O)(CC(CN1CCCCC1)N1CCCCC1)c1ccc2ccccc2c1 (centres undefined)	0	x	x	21	55*	0
CCOC(=O)c1ccc(NC(=O)COc2ccc(S(=O)(=O)NC(C)CC)cc2)cc1 (centres undefined)	0	-1	14	4	28*	0
Oc1cc2c(cc1C(c1ccc(Br)cc1)N1CCCC1)OCO2 (centres undefined)	0	x	44	8	43*	-1
Cc1c(CCO)c(=O)[nH]n1S(=O)(=O)c1ccc([N+](=O)[O-])cc1	0	0	2	-8	9	-2
CC(C)c1onc(C(=O)NCCc2ccccc2)c1[N+](=O)[O-]	-1	-1	11	1	5	-2
S=c1[nH]nc(-c2ccccc2)o1	-1	-1	12	25	-12	0
Cc1c(C(=O)Nc2cccnc2Cl)oc2ccccc12	0	-3	15	1	16	11*
O=C(NCC1OCCc2ccccc21)c1ccc(NC(=O)c2ccccc2Cl)cc1 (centres undefined)	-1	0	-9	4	20	-1
COc1ccc(CCn2c(SCCN3CCCCC3)nc3ccccc3c2=O)cc1OC	0	0	-3	21	34*	-3
CN(C)CCCNc1cc(-c2ccccc2)nc2cc(-c3cccc(F)c3)nn12	-1	1	39	1	26*	4
COc1ccc(C2c3[nH]c4ccccc4c3CCN2CCCn2cccn2)c(C)c1C (centres undefined)	0	1	14	3	51*	-1
COC(=O)c1ccc2c(=O)n(Cc3ccc4c(c3)OCO4)c(=S)[nH]c2c1	0	6.3*	7	14	24	-2
CC(C)c1ccc(N2C(=O)CC(Sc3ncn[nH]3)C2=O)cc1 (centres undefined)	-2	-1	15	3	101*	2
CCCCc1nnc(SCC(=O)NC2CCCCC2)n1C	0	0	16	2	10	-2
